Measured values from ChEMBL document CHEMBL1142034, “Inhibitors of HCV NS5B polymerase: synthesis and structure-activity relationships of N-1-heteroalkyl-4-hydroxyquinolon-3-yl-benzothiadiazines” (Bioorg Med Chem Lett, 2005).

What was measured:
[1] = biological target: T1, RNA-directed RNA polymerase (Hepacivirus hominis, UniProt O39930); experiment: Inhibitory concentration against RNA dependent RNA polymerase Nonstructural protein 5B of genotype 1a Hepatitis C virus
How it was run: (§1)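 A biochemical assay on NS5B polymerase enzyme gave the IC50 values, run separately for genotype 1a and 1b.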

[2] = biological target: T1, RNA-directed RNA polymerase; experiment: Inhibitory concentration against RNA dependent RNA polymerase Nonstructural protein 5B of genotype 1b Hepatitis C virus; how it was run: as §1
[3] = biological target: T1, RNA-directed RNA polymerase; experiment: Effective concentration against RNA dependent RNA polymerase Nonstructural protein 5B of genotype 1b Hepatitis C virus
How it was run: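 Activity measured in an HCV replicon assay, with EC50 values derived from it.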

T1 sequence (O39930 whole entry): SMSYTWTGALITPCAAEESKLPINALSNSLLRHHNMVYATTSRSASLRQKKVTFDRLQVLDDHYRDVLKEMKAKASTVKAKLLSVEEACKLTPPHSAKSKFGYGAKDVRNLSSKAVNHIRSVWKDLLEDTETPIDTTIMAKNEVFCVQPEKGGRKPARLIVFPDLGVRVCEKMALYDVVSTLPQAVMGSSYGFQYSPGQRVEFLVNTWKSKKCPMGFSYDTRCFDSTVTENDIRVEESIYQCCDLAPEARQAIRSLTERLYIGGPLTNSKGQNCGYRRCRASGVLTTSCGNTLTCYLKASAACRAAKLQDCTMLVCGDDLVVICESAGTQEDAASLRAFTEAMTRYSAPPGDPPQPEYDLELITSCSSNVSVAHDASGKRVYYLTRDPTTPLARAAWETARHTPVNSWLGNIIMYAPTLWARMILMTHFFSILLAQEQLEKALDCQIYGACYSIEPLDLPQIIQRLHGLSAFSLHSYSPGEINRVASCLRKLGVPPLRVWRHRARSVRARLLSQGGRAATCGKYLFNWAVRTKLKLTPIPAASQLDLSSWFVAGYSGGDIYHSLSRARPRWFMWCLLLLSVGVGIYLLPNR

## O=c1c(C2=Nc3ccccc3S(=O)(=O)N2)c(O)c2ccccc2n1NCC1CCCC1
[1]
  IC50: 747 nM
[2]
  IC50: 150 nM

## CCCCNn1c(=O)c(C2=Nc3ccccc3S(=O)(=O)N2)c(O)c2ccccc21
[1]
  IC50: 951 nM
[2]
  IC50: 161 nM
[3]
  EC50: 3480 nM

## O=c1c(C2=Nc3ccccc3S(=O)(=O)N2)c(O)c2ccccc2n1NCc1ccoc1
[1]
  IC50: 1550 nM
[2]
  IC50: 133 nM

## O=c1c(C2=Nc3ccccc3S(=O)(=O)N2)c(O)c2ccccc2n1NCc1cccs1
[1]
  IC50: 2330 nM
[2]
  IC50: 125 nM

## CCC(CC)Nn1c(=O)c(C2=NS(=O)(=O)c3ccccc3N2)c(O)c2ccccc21
[1]
  IC50: 2460 nM
[2]
  IC50: 120 nM

## O=c1c(C2=NS(=O)(=O)c3ccccc3N2)c(O)c2cccnc2n1Cc1ccccc1
[2]
  IC50: 83 nM

## CC(Nn1c(=O)c(C2=Nc3ccccc3S(=O)(=O)N2)c(O)c2ccccc21)c1ccccc1 (configuration not stated)
[1]
  IC50: 16500 nM
[2]
  IC50: 1490 nM

## Cc1cccc(CNn2c(=O)c(C3=NS(=O)(=O)c4ccccc4N3)c(O)c3ccccc32)c1
[1]
  IC50: 8210 nM
[2]
  IC50: 212 nM

## CCC(CC)n1c(=O)c(C2=NS(=O)(=O)c3ccccc3N2)c(O)c2cccnc21
[2]
  IC50: 13200 nM

## O=c1c(C2=Nc3ccccc3S(=O)(=O)N2)c(O)c2ccccc2n1NCc1ccc(Br)cc1
[1]
  IC50: 10400 nM
[2]
  IC50: 4690 nM

## O=c1c(C2=Nc3ccccc3S(=O)(=O)N2)c(O)c2ccccc2n1NCc1nccs1
[1]
  IC50: 35800 nM
[2]
  IC50: 674 nM

## CCC(CC)Cn1c(=O)c(C2=NS(=O)(=O)c3ccccc3N2)c(O)c2cccnc21
[2]
  IC50: 58 nM

## CC(C)CNn1c(=O)c(C2=NS(=O)(=O)c3ccccc3N2)c(O)c2ccccc21
[1]
  IC50: 941 nM
[2]
  IC50: 101 nM
[3]
  EC50: 1350 nM

## Cc1ccsc1CNn1c(=O)c(C2=NS(=O)(=O)c3ccccc3N2)c(O)c2ccccc21
[1]
  IC50: 15000 nM
[2]
  IC50: 1190 nM

## O=c1c(C2=Nc3ccccc3S(=O)(=O)N2)c(O)c2ccccc2n1NCC1CCCCC1
[1]
  IC50: 2530 nM
[2]
  IC50: 150 nM

## CC(C)(C)CCNn1c(=O)c(C2=NS(=O)(=O)c3ccccc3N2)c(O)c2ccccc21
[1]
  IC50: 411 nM
[2]
  IC50: 135 nM

## CCCC(Nn1c(=O)c(C2=NS(=O)(=O)c3ccccc3N2)c(O)c2ccccc21)C(C)C (configuration not stated)
[1]
  IC50: 6400 nM
[2]
  IC50: 1130 nM

## CCCC(CC)Nn1c(=O)c(C2=Nc3ccccc3S(=O)(=O)N2)c(O)c2ccccc21 (configuration not stated)
[1]
  IC50: 1890 nM
[2]
  IC50: 386 nM

## O=c1c(C2=Nc3ccccc3S(=O)(=O)N2)c(O)c2ccccc2n1NCc1ccccc1
[1]
  IC50: 5090 nM
[2]
  IC50: 129 nM
[3]
  EC50: 15700 nM

## CC(C)Nn1c(=O)c(C2=NS(=O)(=O)c3ccccc3N2)c(O)c2ccccc21
[1]
  IC50: 6350 nM
[2]
  IC50: 640 nM

## CC(C)CCn1c(=O)c(C2=NS(=O)(=O)c3ccccc3N2)c(O)c2cccnc21
[2]
  IC50: 69 nM

## Cc1ccccc1CNn1c(=O)c(C2=Nc3ccccc3S(=O)(=O)N2)c(O)c2ccccc21
[1]
  IC50: 6120 nM
[2]
  IC50: 481 nM

## O=c1c(C2=NS(=O)(=O)c3ccccc3N2)c(O)c2ccccc2n1NCC1CC1
[1]
  IC50: 285 nM
[2]
  IC50: 145 nM
[3]
  EC50: 1050 nM

## O=c1c(C2=Nc3ccccc3S(=O)(=O)N2)c(O)c2ccccc2n1NC1CCCCC1
[1]
  IC50: 356 nM
[2]
  IC50: 60 nM
[3]
  EC50: 1270 nM

## Cc1ccc(CNn2c(=O)c(C3=Nc4ccccc4S(=O)(=O)N3)c(O)c3ccccc32)cc1
[1]
  IC50: > 5000 nM
[2]
  IC50: > 5000 nM

## O=c1c(C2=NS(=O)(=O)c3ccccc3N2)c(O)c2cccnc2n1C1CCCCC1
[2]
  IC50: 50000 nM

## CC(C)COn1c(=O)c(C2=Nc3ccccc3S(=O)(=O)N2)c(O)c2cccnc21
[2]
  IC50: 20500 nM

## O=c1c(C2=NS(=O)(=O)c3ccccc3N2)c(O)c2cccnc2n1OCc1ccccc1
[2]
  IC50: 58000 nM

## O=c1c(C2=Nc3ccccc3S(=O)(=O)N2)c(O)c2ccccc2n1NCc1cccnc1
[1]
  IC50: > 5000 nM
[2]
  IC50: 221 nM

## O=c1c(C2=NS(=O)(=O)c3ccccc3N2)c(O)c2ccccc2n1NCc1ccco1
[1]
  IC50: 3260 nM
[2]
  IC50: 305 nM

## O=c1c(C2=Nc3ccccc3S(=O)(=O)N2)c(O)c2ccccc2n1NCC1CCC1
[1]
  IC50: 278 nM
[2]
  IC50: 108 nM
[3]
  EC50: 103 nM

## CCCCCNn1c(=O)c(C2=NS(=O)(=O)c3ccccc3N2)c(O)c2ccccc21
[1]
  IC50: 928 nM

## O=c1c(C2=Nc3ccccc3S(=O)(=O)N2)c(O)c2ccccc2n1NCc1ccccc1Br
[1]
  IC50: 6720 nM
[2]
  IC50: 469 nM

## O=c1c(C2=NS(=O)(=O)c3ccccc3N2)c(O)c2ccccc2n1NC1CCOCC1
[1]
  IC50: 4630 nM
[2]
  IC50: 439 nM

## CC(C)CCNn1c(=O)c(C2=Nc3ccccc3S(=O)(=O)N2)c(O)c2ccccc21
[1]
  IC50: 629 nM
[2]
  IC50: 134 nM

## CCCC(CCC)Nn1c(=O)c(C2=Nc3ccccc3S(=O)(=O)N2)c(O)c2ccccc21
[1]
  IC50: 2240 nM
[2]
  IC50: 1800 nM

## O=c1c(C2=NS(=O)(=O)c3ccccc3N2)c(O)c2ccccc2n1NCc1cccc(Br)c1
[1]
  IC50: 1040 nM
[2]
  IC50: 75 nM

## O=c1c(C2=NS(=O)(=O)c3ccccc3N2)c(O)c2cccnc2n1CC1CCCCC1
[2]
  IC50: 93 nM

## CC(c1ccccc1)n1c(=O)c(C2=NS(=O)(=O)c3ccccc3N2)c(O)c2cccnc21 (configuration not stated)
[2]
  IC50: 4630 nM

## O=c1c(C2=NS(=O)(=O)c3ccccc3N2)c(O)c2ccccc2n1NCc1ccc(Cl)s1
[1]
  IC50: 4780 nM
[2]
  IC50: 1450 nM

## O=c1c(C2=NS(=O)(=O)c3ccccc3N2)c(O)c2cccnc2n1CCc1ccccc1
[2]
  IC50: 1490 nM
